In ChEMBL document CHEMBL4145622, “Banksialactones and Banksiamarins: Isochromanones and Isocoumarins from an Australian Fungus, Aspergillus banksianus” (2018):
Converted amounts (≈) assume the structure as drawn. The source made the active and inactive calls. The calls are words filed in the database; no cut-off is given here.

Assays:
Bacillus spizizenii [1] = test: Antibacterial activity against Bacillus subtilis ATCC 6633 after 48 hrs by resazurin dye based assay; type: functional; settings: for MIC: ATCC 6633, 48 h
Outline: (§1)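 Bacteria pre-grown 24 h in nutrient broth at 28 °C, 100−250 rpm, diluted to 0.01 absorbance unit per mL. Inoculated into wells of compound dispersed in nutrient agar with resazurin (12.5 μg/mL). Test range 100 to 0.05 μg/mL (2-fold dilutions, 1% DMSO). Incubated 48 h at 28 °C. MIC read visually by blue-to-pink colour change.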

Escherichia coli = test: Antibacterial activity against Escherichia coli ATCC 25922 after 48 hrs by resazurin dye based assay; type: functional, organism-based; outline: as §1
Candida albicans = test: Antifungal activity against Candida albicans ATCC 10231 after 48 hrs by bromocresol green dye based assay; type: functional, organism-based
Outline: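 C. albicans grown 24 h in 1% malt extract broth, 250 rpm, 24 °C, diluted to 0.005 absorbance unit per mL. Inoculated onto compound in malt extract agar with bromocresol green (50 μg/mL). Test range 100 to 0.05 μg/mL in 1% DMSO. Incubated 24 °C, 48 h. MIC read visually by blue-to-yellow colour change.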

[2] = (§2) Cytotoxicity against mouse NS1 cells after 48 hrs by resazurin dye based assay; type: functional
Outline: (§3)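 NS-1 myeloma cells seeded at 50 000 cells/mL in DMEM + 10% FBS + 1% penicillin/streptomycin, 37 °C, 5% CO2. Compound range 100 to 0.05 μg/mL (2-fold dilutions, 1% DMSO). Resazurin (250 μg/mL, 10 μL) added at 48 h, then incubated a further 48 h. MIC end point read visually.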

Tritrichomonas suis [3] = test: Antiprotozoal activity against Tritrichomonas foetus KV1 up to 100 ug/ml; type: functional, organism-based
Outline: (§4)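 Trophozoites seeded at 4 × 10^4 cells/mL in medium containing tryptone, yeast extract, glucose, L-cysteine, phosphates, ascorbic acid, FeSO4 and 10% newborn calf serum. Compound range 100 to 0.05 μg/mL in 1% DMSO. Plates held anaerobically at 37 °C.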

Tritrichomonas suis [4] = test: Antiprotozoal activity against Tritrichomonas foetus KV1; type: functional; outline: as §4
Mus musculus [5] = species on record: Mus musculus; test: as §2; type: functional; outline: as §3
Saccharomyces cerevisiae [6] = test: Antifungal activity against Saccharomyces cerevisiae ATCC 9763 up to 100 ug/ml 48 hrs by bromocresol green dye based assay; type: functional, organism-based
Outline: (§5)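 S. cerevisiae grown 24 h in 1% malt extract broth, 250 rpm, 24 °C, diluted to 0.03 absorbance unit per mL. Inoculated onto compound in malt extract agar with bromocresol green (50 μg/mL). 2-fold series from 100 to 0.05 μg/mL in 1% DMSO. Incubated at 24 °C for 48 h. MIC read visually by blue-to-yellow colour change.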

Bacillus spizizenii [7] = test: Antibacterial activity against Bacillus subtilis ATCC 6633 up to 100 ug/ml 48 hrs by resazurin dye based assay; type: functional, organism-based; outline: as §1
Mus musculus [8] = species on record: Mus musculus; test: Cytotoxicity against mouse NS1 cells up to 100 ug/ml 48 hrs by resazurin dye based assay; type: functional, cell-based; outline: as §3
Saccharomyces cerevisiae [9] = test: Antifungal activity against Saccharomyces cerevisiae ATCC 9763 after 48 hrs by bromocresol green dye based assay; type: functional; settings: ATCC 9763, 48 h; outline: as §5

Structure (SMILES) | Activity (Escherichia coli) | Activity (Candida albicans) | Activity (Tritrichomonas suis [4]) | Activity (Bacillus spizizenii [1]) | Activity (Mus musculus [5]) | further results
COc1cc(O)c2c(c1C)[C@H](C)[C@](O)(COC(=O)c1c(O)cc(O)c(C)c1C)OC2=O | inactive | inactive | – | – | – | MIC (Bacillus spizizenii [1]): 50 µg/mL (≈ 116 µM); MIC [2]: 100 µg/mL (≈ 231 µM); Activity (Tritrichomonas suis [3]): inactive
COC(=O)Nc1nc2cc(C(=O)c3ccccc3)ccc2[nH]1 [MEBENDAZOLE] | – | – | – | – | – | MIC (Tritrichomonas suis [4]): 1.6 µg/mL (≈ 5.42 µM)
Cc1c(O)cc(O)c2c1[C@H](C)[C@](O)(CO)OC2=O | inactive | inactive | inactive | inactive | inactive | –
CC1(C)S[C@@H]2[C@H](NC(=O)[C@H](N)c3ccccc3)C(=O)N2[C@H]1C(=O)O [AMPICILLIN] | – | – | – | – | – | MIC (Bacillus spizizenii [1]): 0.4 µg/mL (≈ 1.14 µM)
COc1cc(O)c2c(c1C)[C@H](C)[C@](O)(COC(=O)c1c(C)cc3c(c1O)C(=O)c1c(O)cc(O)cc1C3=O)OC2=O | inactive | inactive | – | – | – | Activity (Saccharomyces cerevisiae [6]): inactive; MIC (Tritrichomonas suis [4]): 12.5 µg/mL (≈ 22.1 µM); MIC (Bacillus spizizenii [1]): 25 µg/mL (≈ 44.3 µM); MIC [2]: 100 µg/mL (≈ 177 µM)
COc1cc(O)cc2c1C(=O)c1c(O)cc(C)cc1C2=O [QUESTIN] | inactive | inactive | – | – | – | Activity (Saccharomyces cerevisiae [6]): inactive; MIC (Tritrichomonas suis [4]): 12.5 µg/mL (≈ 44 µM); Activity (Bacillus spizizenii [7]): inactive; Activity (Mus musculus [8]): inactive
COc1cc(O)c2c(c1C)[C@H](C)[C@](O)(CO)OC2=O | inactive | inactive | inactive | inactive | inactive | –
O=c1[nH]cc(F)c(=O)[nH]1 [FLUOROURACIL] | – | – | – | – | – | MIC [2]: 0.8 µg/mL (≈ 6.15 µM)
COc1cc(O)c2c(c1C)[C@H](C)[C@](O)(CSCC(O)C(=O)O)OC2=O (some centres not stated) | inactive | inactive | inactive | inactive | inactive | –
Clc1ccccc1C(c1ccccc1)(c1ccccc1)n1ccnc1 [CLOTRIMAZOLE] | – | – | – | – | – | MIC (Saccharomyces cerevisiae [9]): 0.2 µg/mL (≈ 0.58 µM)
COc1cc(O)c2c(c1C)[C@H](C)[C@](O)(COC(=O)c1c(C)c(C)c(O)c(C)c1O)OC2=O | inactive | inactive | – | – | – | MIC (Tritrichomonas suis [4]): 50 µg/mL (≈ 112 µM); MIC (Bacillus spizizenii [1]): 25 µg/mL (≈ 56 µM); MIC (Saccharomyces cerevisiae [9]): 50 µg/mL (≈ 112 µM); MIC [2]: 100 µg/mL (≈ 224 µM)
COc1cc(O)c2c(c1C)[C@H](C)[C@H](CO)OC2=O | inactive | inactive | inactive | inactive | inactive | –
COc1cc(OC)c2c(c1C)[C@](C)(O)[C@H](C)OC2=O | inactive | inactive | inactive | inactive | inactive | –
COc1cc(O)c2c(c1C)[C@H](C)[C@](O)(C[S+](C)[O-])OC2=O (some centres not stated) | inactive | inactive | inactive | inactive | inactive | –
COc1cc(O)c2c(c1C)[C@](C)(O)[C@H](C)OC2=O | inactive | inactive | inactive | inactive | inactive | –
